Screening data as filed in PubChem.
RanGTP-Impb inh: disruptors of Ran-importin-beta complex formation – biochemical, FRET, CFP-Ran, YFP-importin-beta, homogeneous, primary screen; cell-free CFP-Ran/YFP-importin-beta FRET ratio; inhibition, % (test concentration not listed); 300,000 compounds, 1.1% hits;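 active = more than half of the replicate wells show a fall in the fluorescence ratio signal beyond about 16%, limit read from the data, passing the limit was not always enough; inconclusive = exactly half of the replicate wells pass the set limit; inactive = fewer than half of replicates pass the limit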
Runt-SMMHC FRET: inhibitors of human RUNX1 Runt domain binding to CBFb-SMMHC; Q01196+Q13951; Cerulean-Runt/Venus-CBFb-SMMHC FRET ratio 530/480, 1 h; inhibition, % at 20 µM; 220,000 compounds, 0.74% hits; AID 1434;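 active = mean inhibition across duplicate retests at 20 µM reaching about 50%, limit read from the data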;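 also: inhibitors lower the FRET ratio by blocking Runt binding to CBFb-SMMHC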
Runt-CBFb FRET: blocks binding of human RUNX1 Runt domain to CBFb. Q01196+Q13951. Cerulean-Runt/Venus-CBFb FRET ratio 530/480, 1 h. inhibition, % at 20 µM. 220,000 compounds, 0.46% hits. AID 1496;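 active = inhibition over about 50% at 20 µM in the single-dose screen, limit read from the data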
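Assay system: Cerulean-Runt domain / Medium: Tris 50 mM pH 7.5, KCl, K2SO4, 0.01% BSA / Timing: protein complex preformed 1 h, compound exposure 1 h, room temperature, dark / Measured by: FRET, excitation 422 nm, emission at 530 and 480 nm / Evaluation: loss of energy transfer signal / Control set: 5 µM unlabeled CBFb as full-inhibition high control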
Hck-Nef inh: blocks Nef-activated human Hck kinase; Recombinant Hck-YEEI plus Nef, Z-Lyte FRET kinase assay; inhibition, % at 20 µM; 220,000 compounds, 0.68% hits;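 active = Hck-Nef kinase inhibition above about 50%, limit read from the data; inactive = inhibition below that limit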
Target sequence (P08631 whole entry, looked up): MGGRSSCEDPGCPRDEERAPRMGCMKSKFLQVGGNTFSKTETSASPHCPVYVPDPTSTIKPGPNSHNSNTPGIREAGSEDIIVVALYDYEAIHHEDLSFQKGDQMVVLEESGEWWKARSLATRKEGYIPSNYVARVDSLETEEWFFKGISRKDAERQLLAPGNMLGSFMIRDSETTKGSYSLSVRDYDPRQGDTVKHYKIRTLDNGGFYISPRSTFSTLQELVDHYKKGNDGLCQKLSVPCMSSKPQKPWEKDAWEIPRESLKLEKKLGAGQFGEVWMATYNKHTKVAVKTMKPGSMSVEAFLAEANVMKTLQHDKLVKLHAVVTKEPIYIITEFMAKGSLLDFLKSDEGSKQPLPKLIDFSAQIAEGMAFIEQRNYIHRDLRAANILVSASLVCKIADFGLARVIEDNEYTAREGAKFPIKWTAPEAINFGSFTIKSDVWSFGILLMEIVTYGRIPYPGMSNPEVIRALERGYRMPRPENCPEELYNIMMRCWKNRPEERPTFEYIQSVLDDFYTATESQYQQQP
Hck-Nef confirm: Hck-Nef kinase inhibition, confirmation | 1,300 compounds, 28% hits | AID 463188 | calls only at 10 µM | shares compounds with Hck-Nef inh | Recombinant Hck-YEEI:Nef, Z-Lyte FRET kinase assay;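 active = average inhibition of at least 50%, with Z-scores no higher than 3 in both the phospho-tyrosine peptide and fluorescence counterscreens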
A number is an active result; 0 = inactive; ? = inconclusive; - = not tested or not shown; + = active, no number. The list is not random: actives were taken first. Their share in the collection is about 1.9%.

SMILES	RanGTP-Impb inh	Runt-SMMHC FRET	Runt-CBFb FRET	Hck-Nef inh	Hck-Nef confirm
S=C(NCCCN1CCOCC1)NC1CCCC1	-	0	0	0	-
COc1cc(C=C2C(=O)c3ccccc3C2=O)ccc1O	0	0	0	74	0
O=C(Nc1ccc(NC(=O)c2sc3ccccc3c2Cl)cc1Cl)c1ccco1	0	0	-	78	0
COc1ccc(/C=C/C(=O)Oc2ccc(/C=N/NC(=O)c3ccncc3)cc2)cc1	0	-	-	-	-
S=C(NCc1ccco1)Nc1ccccc1Cl	0	0	0	94.0	0
Cc1cccc(S(=O)(=O)c2c(N)n(/N=C/c3ccccc3)c3nc4ccccc4nc23)c1	0	0	0	0	-
O=C(O)C1(c2ccccc2)CCN(S(=O)(=O)c2cccc(Cl)c2)CC1	0	-	-	-	-
CC(=O)c1ccc2noc(-c3ccccc3)c2c1	0	-	-	0	-
O=S(=O)(c1ccc(Oc2ccc(S(=O)(=O)N(CCO)CCO)cc2)cc1)N(CCO)CCO	0	0	0	0	-
Cc1cccn2c(=O)c3cc(C(=O)NC4CCS(=O)(=O)C4)sc3nc12 (stereo unspecified)	0	0	0	0	-
O=C(Nc1cccc(Oc2ccc(C(=O)O)c(C(=O)O)c2)c1)c1ccc(-c2ccccc2)cc1	0	0	0	66.2	0
CC1CC(C)(C)N(C(=O)CN2C(=O)CCC2=O)c2ccccc21 (stereo unspecified)	0	-	-	-	-
COC(=O)Cc1c(C)c2ccc(OC(=O)c3ccco3)cc2oc1=O	0	0	0	102.4	-
CCCc1cc(NCCCO)n2c(nc3ccccc32)c1C#N	30.3	0	0	193.5	-
O=C(Nc1ccc(N2CCOCC2)cc1)c1nc2ccccc2s1	0	0	0	0	-
O=C(O)CCC(=O)N1N=C(c2ccc(Br)cc2)CC1c1cccc(Br)c1 (stereo unspecified)	0	-	-	-	-
COc1ccccc1NC(=O)Cn1c(O)c(N=NC(=O)c2ccccc2O)c2ccccc21	0	0	0	90.9	0
CCOC(=O)c1cc(-c2ccc(/C=C3/C(=O)NC(=O)C(C#N)=C3C)o2)ccc1Cl	0	0	0	80.9	+
CCOC(=O)c1cc(C(=O)Nc2ccc(C)c(F)c2)nn1C	0	0	0	106.1	0
O=C1NN(c2ccccc2)C(=O)/C1=C\c1coc2ccc(O)cc2c1=O	0	0	0	71.1	+
COC(=O)c1ccccc1NC(=O)NN1CCN(C)CC1	0	-	-	-	-
CC(/C=N/NC(=O)Cc1cccs1)=C\c1ccco1	0	0	0	0	-
C(=N\Nc1ccccn1)/c1c[nH]c2ccccc12	0	0	0	51.5	0
CC1(c2ccccc2)CC(C)(C)N2C(=O)/C(=C3\SC(=S)NC3=O)c3cccc1c32 (stereo unspecified)	0	0	0	94	+
Cn1nc(C(=O)OCC(=O)Nc2cccc(S(=O)(=O)N3CCCC3)c2)c2ccccc2c1=O	0	0	0	0	-
SMILES	RanGTP-Impb inh	Runt-SMMHC FRET	Runt-CBFb FRET	Hck-Nef inh	Hck-Nef confirm
CN1CCN(C(=O)c2ccccc2NC(=O)c2ccccc2)CC1	0	-	-	-	-
C#CCn1c(O)c(N=NC(=O)CNC(=O)c2cccnc2)c2ccccc21	0	-	-	-	-
NC(=O)CC(NC(=O)Cc1cccc2ccccc12)c1ccc(NCCOc2ccccc2)c([N+](=O)[O-])c1 (stereo unspecified)	0	0	0	53	0
COc1ccc(-c2nnc(SCC(=O)c3ccc(C)o3)o2)cc1	0	0	0	0	-
Cc1cc(C)c2c(N)c(C(=O)N/N=C/c3cccnc3)sc2n1	0	0	0	73	0
CC1CN(C(=O)/C(C#N)=C2\N=C(NC(=O)c3ccc(F)cc3)c3ccccc32)CC(C)O1 (stereo unspecified)	0	0	0	0	-
O=C(NCC(O)c1ccc2ccccc2c1)c1c(F)cccc1F (stereo unspecified)	0	-	-	-	-
Cc1ccc(S(=O)(=O)[N-]c2nc3ccccc3nc2-n2cc[n+](Cc3ccccc3)c2)cc1	14.3	0	0	0	-
CCN1C(=O)/C(=C\N2CCCc3ccccc32)SC1=S	0	0	0	0	-
O=C(O)[C@H](Cc1ccccc1)NC(=O)N1CCN(c2cccc(C(F)(F)F)c2)CC1	0	0	0	0	-
Cn1c(=O)c2c(nc(N3CCOCC3)n2C/C=C/c2ccccc2)n(C)c1=O	0	0	0	0	-
CCC(c1nnnn1Cc1ccc(OC)cc1)N1CCN(c2ccc(OC)cc2)CC1 (stereo unspecified)	0	0	0	61.8	0
Cc1ccc(Nc2nc(=O)c3cc([N+](=O)[O-])ccc3s2)cc1	0	0	0	57	0
CCCCCCc1cc2cc(S(=O)(=O)c3ccc(C)cc3)c(=O)oc2cc1O	163	0	0	80	-
COC(=O)c1c(C(=O)OC)c2cc(C(=O)c3ccccc3)ccn2c1Cl	29	0	0	0	-
CCc1cc2c(CN3CCN(Cc4ccccc4)CC3)cc(=O)oc2cc1O	87.7	-	-	-	-
Cc1nc2ccccc2nc(=O)c1NNc1ccccc1	0	0	0	101.0	+
COc1ccccc1/C=N\Nc1cn[nH]c(=O)c1Cl	0	0	0	61	0
COc1ccc(C(=O)Nc2cccc(/C=C/c3nc4ccccc4c(=O)[nH]3)c2)cc1	0	0	0	56	0
C(=C/c1nccc2c1[nH]c1ccccc12)/c1ccc2c(c1)OCO2	119.8	53.0	0	0	-
O=C1/C(=C\c2ccc(O)cc2)SC(=S)N1c1cccnc1	0	0	0	0	-
COc1cccc(C(=O)Nc2sc3c(c2C#N)CCN(C(C)=O)C3)c1	-	51	0	0	-
COc1ccc(CCNC(=O)c2cnc3ccccn3c2=O)cc1	0	0	0	0	-
C=CCNC(=O)c1c(N)n(-c2cccc(S(N)(=O)=O)c2)c2nc3ccccc3nc12	-	0	79.5	58.3	0
Cc1c(C(=O)NC2CCN(Cc3ccccc3)C2)oc2c(Cl)cccc12 (stereo unspecified)	0	-	-	-	-
SMILES	RanGTP-Impb inh	Runt-SMMHC FRET	Runt-CBFb FRET	Hck-Nef inh	Hck-Nef confirm
Oc1ccc(CCNc2c3ccccc3nc3ccccc23)cc1O	103.3	-	-	-	-
CCc1c(C)c(C#N)c2nc3ccccc3n2c1N1CCN(c2cc(C)ccn2)CC1	0	0	0	0	-
c1ccc(-c2nc(NCCCN3CCOCC3)c3ccccc3n2)cc1	0	0	0	0	-
Cn1cnc2c(N/N=C/c3cccs3)ncnc21	?	0	0	68.3	+
CC(C)n1cnc2c(Nc3cccc(Cl)c3)nc(NCCCO)nc21	0	0	0	96.5	+
O=C(CSc1ncnc2c1oc1ccccc12)Nc1cccc(Cl)c1	0	0	0	51	0
COc1ccccc1Nc1nnc(C)c(=O)[nH]1	0	0	0	0	-
Cc1ccccc1-n1nc2c(c1NC(=O)c1cc3ccccc3oc1=O)CS(=O)C2 (stereo unspecified)	0	0	0	0	-
O=C(c1cnn(C(=O)COc2ccccc2F)c1)c1cc(F)ccc1O	0	0	0	75	+
